Data reported in ChEMBL document CHEMBL1151773, “Synthesis and biological evaluation of amide derivatives of (5,6-dimethoxy-2,3-dihydro-1H-inden-1-yl)acetic acid as anti-inflammatory agents with reduced gastrointestinal ulcerogenecity” (Eur J Med Chem, 2008).

Legend:
Rattus norvegicus [1] = assay: Antiinflammatory activity in Wistar rat assessed as inhibition of carrageenan-induced hind paw edema volume at 100 mg/kg, po administered 60 mins before carrageenan challenge after 4 hrs relative to control; type: functional
Rattus norvegicus [2] = assay: Antiinflammatory activity in Wistar rat assessed as inhibition of carrageenan-induced hind paw edema volume at 100 mg/kg, po administered 60 mins before carrageenan challenge after 6 hrs relative to control; type: functional
Rattus norvegicus [3] = assay: Antiinflammatory activity in Wistar rat assessed as inhibition of carrageenan-induced hind paw edema volume at 100 mg/kg, po administered 60 mins before carrageenan challenge after 3 hrs relative to control; type: functional
Mus musculus = assay: Analgesic activity in Swiss albino mouse assessed as inhibition of acetic acid-induced writhing at 100 mg/kg, po administered 60 mins before acetic acid challenge after 5 to 15 mins relative to control; type: functional
Outline: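 Female Swiss albino mice, 20±5 g, fasted overnight with free water access, dosed orally; 1 h later injected i.p. with 1% v/v acetic acid at 0.1 ml/10 g. Writhes (full hind-limb extension) counted for 15 min, starting 5 min after injection; only animals giving 20 or more writhes used. % inhibition = 100(1−Wt/Wc) vs control group mean; six animals per group.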

Rattus norvegicus [4] = assay: Antiinflammatory activity in Wistar rat assessed as inhibition of carrageenan-induced hind paw edema volume at 100 mg/kg, po administered 60 mins before carrageenan challenge after 1 hr relative to control; type: functional
Rattus norvegicus [5] = assay: Antiinflammatory activity in Wistar rat assessed as inhibition of carrageenan-induced hind paw edema volume at 100 mg/kg, po administered 60 mins before carrageenan challenge after 2 hrs relative to control; type: functional
Rattus norvegicus [6] = assay: Antiinflammatory activity in Wistar rat assessed as inhibition of carrageenan-induced hind paw edema volume at 100 mg/kg, po administered 60 mins before carrageenan challenge after 24 hrs relative to control; type: functional
Rattus norvegicus [7] = assay: Antipyretic activity in Wistar rat assessed as change in LPS-induced rectal temperature at 100 mg/kg, po administered 30 mins before LPS challenge after 1 hr; type: functional
Outline: (§1)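 Adult female Wistar rats, 170±20 g, fasted 24 h, dosed orally at 09:00; 30 min later E. coli 0111:B4 phenol-extracted LPS in apyrogenic saline given i.p. Rectal temperature by telethermometer probe just before and 1–7 h hourly after LPS; temperature index calculated from these readings. n = 6.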

Rattus norvegicus [8] = assay: Antipyretic activity in Wistar rat assessed as change in LPS-induced rectal temperature at 100 mg/kg, po administered 30 mins before LPS challenge after 2 hrs; type: functional; outline: as §1
Rattus norvegicus [9] = assay: Antipyretic activity in Wistar rat assessed as change in LPS-induced rectal temperature at 100 mg/kg, po administered 30 mins before LPS challenge after 4 hrs; type: functional; outline: as §1
Rattus norvegicus [10] = assay: Antipyretic activity in Wistar rat assessed as change in LPS-induced rectal temperature at 100 mg/kg, po administered 30 mins before LPS challenge after 6 hrs; type: functional; outline: as §1
Rattus norvegicus [11] = assay: Antipyretic activity in Wistar rat assessed as change in LPS-induced rectal temperature at 100 mg/kg, po administered 30 mins before LPS challenge after 5 hrs; type: functional; outline: as §1
Rattus norvegicus [12] = assay: Antipyretic activity in Wistar rat assessed as change in LPS-induced rectal temperature at 100 mg/kg, po administered 30 mins before LPS challenge after 7 hrs; type: functional; outline: as §1
Rattus norvegicus [13] = assay: Antipyretic activity in Wistar rat assessed as change in LPS-induced rectal temperature at 100 mg/kg, po administered 30 mins before LPS challenge after 3 hrs; type: functional; outline: as §1
Rattus norvegicus [14] = assay: Gastrointestinal toxicity in Wistar rat assessed as ulcer index at 100 mg/kg, po after 6 hrs; type: organism-based; set-up: dose 100 mg/kg, route oral; conditions: in vivo
Outline: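 Female Wistar rats, 175±25 g, fasted 24 h, dosed orally once; sacrificed 6 h later by cervical dislocation. Stomach opened along greater curvature, saline-washed, mucosa inspected with a hand lens. Lesions graded I (edema/hyperemia/petechiae), II (hemorrhagic lesions with small erosions), III (deep ulcers); UI = nI + 2nII + 3nIII. Mean ± SEM, n = 6.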

Rattus norvegicus [15] = assay: Antiarthritic activity in Freund's complete adjuvant challenged Albino rat model assessed as change in body weight at 100 mg/kg, po administered for 14 days daily once starting a day before adjuvant challenge; type: functional; conditions: 336 h, read-out: INH
Rattus norvegicus [16] = assay: Antiarthritic activity in Albino rat assessed as inhibition of Freund's complete adjuvant-induced paw volume at 100 mg/kg, po administered for 14 days daily once starting a day before adjuvant challenge measured on day 13; type: functional
Outline: (§2)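 Female albino rats, 160±10 g, six per group, dosed orally once daily for 14 days starting the day before 0.1 ml Freund's complete adjuvant into the right hind paw subplantar surface. Both hind paw volumes, measured up to a mark at the lateral malleolus, taken before and daily after adjuvant.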

Rattus norvegicus [17] = assay: Antiarthritic activity in Albino rat assessed as inhibition of Freund's complete adjuvant-induced paw volume at 100 mg/kg, po administered for 14 days daily once starting a day before adjuvant challenge measured on day 8; type: functional; outline: as §2
Rattus norvegicus [18] = assay: Antiarthritic activity in Albino rat assessed as inhibition of Freund's complete adjuvant-induced paw volume at 100 mg/kg, po administered for 14 days daily once starting a day before adjuvant challenge measured on day 3; type: functional; outline: as §2

| SMILES | inhibition in vivo at 100 mg/kg (Rattus norvegicus [1]) | inhibition in vivo at 100 mg/kg (Rattus norvegicus [2]) | inhibition in vivo at 100 mg/kg (Rattus norvegicus [3]) | inhibition in vivo at 100 mg/kg (Mus musculus) | inhibition in vivo at 100 mg/kg (Rattus norvegicus [4]) | inhibition in vivo at 100 mg/kg (Rattus norvegicus [5]) | inhibition in vivo at 100 mg/kg (Rattus norvegicus [6]) | Activity (Rattus norvegicus [7]) | Activity (Rattus norvegicus [8]) | Activity (Rattus norvegicus [9]) | Activity (Rattus norvegicus [10]) | Activity (Rattus norvegicus [11]) | Activity (Rattus norvegicus [12]) | Activity (Rattus norvegicus [13]) | UI (Rattus norvegicus [14]) | inhibition in vivo at 100 mg/kg (Rattus norvegicus [15]) | inhibition in vivo at 100 mg/kg (Rattus norvegicus [16]) | inhibition in vivo at 100 mg/kg (Rattus norvegicus [17]) | inhibition in vivo at 100 mg/kg (Rattus norvegicus [18]) |
| --- | --- | --- | --- | --- | --- | --- | --- | --- | --- | --- | --- | --- | --- | --- | --- | --- | --- | --- | --- |
| COc1cc2c(cc1OC)C(CC(=O)O)CC2 (stereo not drawn) | 23.9% | 20.4% | 27.5% | 44% | 18.8% | 24% | 26.7% | – | – | – | – | – | – | – | – | – | – | – | – |
| COc1cc2c(cc1OC)C(CC(=O)NCCO)CC2 (stereo not drawn) | 9.37% | 13% | 12.3% | 29.8% | 0% | 0% | 13.3% | -0.65 °C | -1.93 °C | 0.34 °C | 0.65 °C | 0.57 °C | 0.66 °C | 0.17 °C | – | – | – | – | – |
| COc1cc2c(cc1OC)C(CC(=O)NC(C)C)CC2 (stereo not drawn) | 39.1% | 37% | 30.4% | 29.3% | 31.2% | 37% | 30% | -0.41 °C | -1.51 °C | 0.19 °C | 0.55 °C | 0.43 °C | 0.59 °C | -0.39 °C | 0 | – | – | – | – |
| COc1cc2c(cc1OC)C(CC(=O)N1CCOCC1)CC2 (stereo not drawn) | 13.3% | 14.8% | 19.6% | 23.6% | 15.6% | 14% | 23.3% | – | – | – | – | – | – | – | – | – | – | – | – |
| COc1cc2c(cc1OC)C(CC(=O)N1CCCC1)CC2 (stereo not drawn) | 24.2% | 22.2% | 26.1% | 19.2% | 4.69% | 20% | 33.3% | – | – | – | – | – | – | – | – | – | – | – | – |
| COc1cc2c(cc1OC)C(CC(=O)N(C)C)CC2 (stereo not drawn) | 35.9% | 33.3% | 34.8% | 22.6% | 25% | 36% | 23.3% | – | – | – | – | – | – | – | – | – | – | – | – |
| COc1cc2c(cc1OC)C(CC(N)=O)CC2 (stereo not drawn) | 31.2% | 27.8% | 30.4% | 24.6% | 18.8% | 31% | 26.7% | – | – | – | – | – | – | – | – | – | – | – | – |
| CCNC(=O)CC1CCc2cc(OC)c(OC)cc21 (stereo not drawn) | 26.6% | 20.4% | 26.1% | 23.6% | 15.6% | 26% | 33.3% | – | – | – | – | – | – | – | – | – | – | – | – |
| COc1cc2c(cc1OC)C(CC(=O)N1CCCCC1)CC2 (stereo not drawn) | 32% | 31.5% | 31.9% | 44.7% | 18.8% | 22% | 40% | – | – | – | – | – | – | – | – | – | – | – | – |
| CCCCNC(=O)CC1CCc2cc(OC)c(OC)cc21 (stereo not drawn) | 25% | 24.1% | 27.5% | 39.4% | 31.2% | 24% | 36.7% | – | – | – | – | – | – | – | – | – | – | – | – |
| CCCCCNC(=O)CC1CCc2cc(OC)c(OC)cc21 (stereo not drawn) | 40.6% | 35.2% | 37.7% | 71.7% | 34.4% | 34% | 46.7% | – | – | – | – | – | – | – | – | – | – | – | – |
| COc1cc2c(cc1OC)C(CC(=O)N1CCNCC1)CC2 (stereo not drawn) | 40.6% | 33.3% | 42% | 68.8% | 62.5% | 44% | 65% | -0.45 °C | -1.23 °C | -0.18 °C | 0.19 °C | 0.11 °C | 0.16 °C | -0.85 °C | 0 | 3.11 g | 2.35% | 28.8% | 35.3% |
| CNC(=O)CC1CCc2cc(OC)c(OC)cc21 (stereo not drawn) | 29.7% | 24.1% | 29% | 21.2% | 15.6% | 30% | 33.3% | – | – | – | – | – | – | – | – | – | – | – | – |
| COc1cc2c(cc1OC)C(CC(=O)NC(C)(C)C)CC2 (stereo not drawn) | 32.8% | 31.5% | 33.3% | 41.8% | 31.2% | 32% | 40% | – | – | – | – | – | – | – | – | – | – | – | – |
| CCN(CC)C(=O)CC1CCc2cc(OC)c(OC)cc21 (stereo not drawn) | 37.5% | 31.5% | 37.7% | 27.4% | 31.2% | 40% | 16.7% | – | – | – | – | – | – | – | – | – | – | – | – |
| COc1cc2c(cc1OC)C(CC(=O)NC1CC1)CC2 (stereo not drawn) | 17.2% | 11.1% | 18.8% | 32.7% | 21.9% | 14% | 0% | – | – | – | – | – | – | – | – | – | – | – | – |
| CCCNC(=O)CC1CCc2cc(OC)c(OC)cc21 (stereo not drawn) | 26.6% | 22.2% | 29% | 26.9% | 18.8% | 28% | 26.7% | – | – | – | – | – | – | – | – | – | – | – | – |
| COc1cc2c(cc1OC)C(CC(=O)NCc1ccccc1)CC2 (stereo not drawn) | 18.8% | 30.6% | 14.4% | 48% | 18.8% | 24% | 43.3% | – | – | – | – | – | – | – | – | – | – | – | – |
| COc1cc2c(cc1OC)C(CC(=O)NC1CCCC1)CC2 (stereo not drawn) | 45.3% | 40.7% | 43.5% | 37% | 40.6% | 52% | 46.7% | – | – | – | – | – | – | – | – | – | – | – | – |
| CC(=O)Oc1ccccc1C(=O)O [ASPIRIN] | – | – | – | 61.5% | – | – | – | -0.43 °C | -1.45 °C | 0.05 °C | 0.17 °C | 0.11 °C | 0.23 °C | -0.51 °C | – | – | – | – | – |
